Rows were chosen to be rich in hits. Some 2.2% of all compounds tested hit in one or more screens of this group.
Mcl1-Bid inh: Mcl-1/Bid interaction inhibition; AID 1021; Q07820; TR-FRET Mcl-1/Bid-Dy647 peptide binding, 1536-well; hit rate 0.97% among 220,000; inhibition, % at 21.7 µM;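 active = compounds that cut the binding signal by more than half at the single screening dose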;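 note: His-tagged Mcl-1 with europium anti-His antibody binding Bid BH3 peptide; 0% = Mcl-1 plus peptide wells and 100% = peptide-only wells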
Target sequence (Q07820 whole entry, looked up): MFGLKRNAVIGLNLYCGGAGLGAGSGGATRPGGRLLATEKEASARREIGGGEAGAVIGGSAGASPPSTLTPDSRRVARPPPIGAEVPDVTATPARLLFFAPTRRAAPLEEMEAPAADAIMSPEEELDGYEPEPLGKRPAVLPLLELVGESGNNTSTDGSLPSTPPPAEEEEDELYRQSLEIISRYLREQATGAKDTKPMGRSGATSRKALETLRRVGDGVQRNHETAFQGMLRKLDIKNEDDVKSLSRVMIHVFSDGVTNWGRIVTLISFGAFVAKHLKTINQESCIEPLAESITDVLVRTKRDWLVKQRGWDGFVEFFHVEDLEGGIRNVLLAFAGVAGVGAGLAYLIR
MCL1 BIM primary: disrupts human MCL1 binding to BIM-BH3 peptide; GST-MCL1 / FITC-Bim-BH3 fluorescence polarization; inhibition, % at 10.9 µM; hit rate 0.68% among 320,000;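 active = inhibition above the mean inhibition of all tested compounds plus 3 SD, set per campaign, cut at about 40% in these data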;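 note: 0% = DMSO wells and 100% = unlabeled Bim-BH3 peptide control; higher means more loss of mP so more displacement of Bim peptide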
RBBP9 inh: blocks human serine hydrolase RBBP9; hit rate 0.2% among 220,000; recombinant RBBP9, FP-Rh probe fluorescence polarization; inhibition, % at 7.94 µM; O75884;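 active = inhibition above the campaign mean of all tested compounds plus 3 SD, cut at about 14% in these data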;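 note: plate controls were DMSO wells with RBBP9 for no effect and wells lacking RBBP9 protein for full effect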
Target sequence (O75884 whole entry, looked up): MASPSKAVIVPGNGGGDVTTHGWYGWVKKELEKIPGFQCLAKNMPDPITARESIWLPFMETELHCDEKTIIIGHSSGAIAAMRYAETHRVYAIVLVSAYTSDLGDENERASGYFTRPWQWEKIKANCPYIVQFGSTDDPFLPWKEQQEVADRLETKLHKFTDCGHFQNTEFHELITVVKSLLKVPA
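System: RBBP9 protein / Quantity: 2.5 µM RBBP9 dispensing solution, before mixing / Also added: Serine-hydrolase probe FP-Rh, 375 nM pre-mixing / Dosing: 7.94 µM single dose, 0.794% DMSO / Timing: enzyme-compound preincubation 30 min, then probe labeling 45 min, 25 °C / Signal: FP readout at 525/598 nm / Controls: DMSO-treated enzyme wells and wells lacking RBBP9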
Mcl1 Noxa PPI: Mcl-1/Noxa interaction inhibition; Q07820; inhibition, % at 21.7 µM; hit rate 1.5% among 220,000; AID 1022; TR-FRET Mcl-1/Noxa peptide binding, 2 h;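 active = compounds that cut the protein-peptide binding signal by more than 50% relative to plate controls in a single-dose test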;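 note: His-tagged Mcl-1 with rhodamine Noxa BH3 peptide and terbium anti-His antibody; 0% = Mcl-1 plus Noxa peptide wells and 100% = peptide-only wells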
Mcl-1 Bim block: human Bim-Mcl-1 interaction inhibition | hit rate 0.1% among 190,000 | Q07820 | inhibition, % at 10 µM | Bead-based flow cytometry, Bim peptide-Mcl-1 binding; in the data active = inhibition above about 40%;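 note: 0% = no compound tracer wells and 100% = peptide blocker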
EBV gp42 inh: inhibitors of Epstein-Barr virus glycoprotein 42 | Q1HVG2 | Fluorescence polarization binding assay, mP read-out | inhibition, % (tested at 21.74 µM) | hit rate 0.42% among 220,000; in the data active = inhibition above about 50%
BCLXL inh confirm: counter-screen for MCL1 inhibitors: confirmation of human Bcl-xL inhibitors. shares compounds with MCL1 BIM primary. GST-Bcl-xL / FITC-Bim BH3 peptide FP binding. inhibition, % at 10.9 µM. hit rate 54% among 1,700. AID 2166;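 active = inhibition above a cutoff equal to the mean inhibition of all tested compounds plus 3 SD, cut at about 30% in these data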;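 note: 0% = DMSO wells and 100% = unlabeled Bim BH3 control peptide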
MCL1 inh confirm: MCL1-BIM-BH3 interaction inhibition, confirmation. shares compounds with MCL1 BIM primary. GST-MCL1 / FITC-Bim-BH3 fluorescence polarization. inhibition, % at 10.9 µM. hit rate 61% among 1,700;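 active = inhibition above the average of all tested compounds plus 3 SD, cut at about 40% in these data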;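 note: 0% = DMSO wells and 100% = unlabeled Bim-BH3 control peptide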
An asterisk follows results filed as active.

For O=c1[nH]c2cc3c(cc2cc1CN(Cc1ccc2c(c1)OCO2)Cc1nnnn1CC1CCCO1)OCO3 (configuration not stated) the results were Mcl1-Bid inh -14.0, MCL1 BIM primary 74.3*, RBBP9 inh -1.6, Mcl1 Noxa PPI 12.8, Mcl-1 Bim block -2.0, EBV gp42 inh -7.9, BCLXL inh confirm 9.8 and MCL1 inh confirm 6.7.
O=C(NCc1ccco1)C(c1ccncc1)N(C(=O)Cn1nnc2ccccc21)c1ccccc1F (configuration not stated) was read as MCL1 BIM primary -0.9.
`CCOc1ccc(NC(=O)c2cccc(-n3cccc3)c2)cc1S(=O)(=O)N1CCOCC1` gave MCL1 BIM primary 67.4*, BCLXL inh confirm 3.8 and MCL1 inh confirm 55.7*.
Screening O=C1CSC(=S)N1/N=C/c1cc(Br)ccc1O returned MCL1 BIM primary 31.9.
Screening COc1cc(NC(=O)COc2ccccc2Cl)ccc1NC(=O)c1cccs1 returned MCL1 BIM primary 8.3.
For COc1ccc(C2c3sc(=O)[nH]c3SCC2C(N)=O)cc1 (configuration not stated) the results were Mcl1-Bid inh -124.0, MCL1 BIM primary -0.5, RBBP9 inh -8.6, Mcl1 Noxa PPI -2.8 and EBV gp42 inh -13.1.
`COc1ccc(NC(=O)c2ccc(Cl)nc2)cc1S(=O)(=O)N1CCOCC1` gave MCL1 BIM primary 10.1.
For CCN(CC)c1ccc(NC(=O)CNCc2ccccc2Cl)c(C)c1 the results were MCL1 BIM primary 3.0.
For Cc1ccc(C)n1-c1sc2c(c1C(=O)O)CCCC2 the results were Mcl1-Bid inh -56.3, MCL1 BIM primary 70.3*, RBBP9 inh -6.9, Mcl1 Noxa PPI 37.5, Mcl-1 Bim block -3.0, EBV gp42 inh 3.2, BCLXL inh confirm 16.9 and MCL1 inh confirm 49.0*.
Screening COc1cc(/C=N/NC(=O)c2ccccc2O)ccc1OCC(=O)Nc1ccccc1 returned MCL1 BIM primary -1.4.
Screening CCCOc1cc(N)ccc1C(=O)OCCN(CC)CC returned MCL1 BIM primary 7.8.
`CC1(OC(=O)c2cccs2)C(=O)C=C2C=C3CCCN3C=C2C1=O` (configuration not stated) gave Mcl1-Bid inh -64.3, MCL1 BIM primary 62.8*, Mcl1 Noxa PPI 71.5*, EBV gp42 inh 26.7, BCLXL inh confirm 43.8* and MCL1 inh confirm 63.2*.
Screening O=C1CCNc2cc3ccccc3cc21 returned Mcl1-Bid inh -88.0, MCL1 BIM primary 130.6*, RBBP9 inh 3.2, Mcl1 Noxa PPI 59.5*, Mcl-1 Bim block 4.0, EBV gp42 inh 47.7, BCLXL inh confirm 114.3* and MCL1 inh confirm 143.7*.
For Cc1ccc(CNc2ccc3c(c2)OCO3)c(C)c1 the results were Mcl1-Bid inh -61.2, MCL1 BIM primary 143.5*, RBBP9 inh -1.5, Mcl1 Noxa PPI 38.4, Mcl-1 Bim block 3.0, EBV gp42 inh 42.9, BCLXL inh confirm 72.2* and MCL1 inh confirm 89.9*.
`Nc1nc(-c2cccs2)c(CC(=O)O)s1` gave Mcl1-Bid inh -48.3, MCL1 BIM primary -5.1, RBBP9 inh -10.3, Mcl1 Noxa PPI 29.8, Mcl-1 Bim block -1.0 and EBV gp42 inh 0.1.
C#CCN1C(=O)S/C(=C\c2ccc(-c3ccc(C(=O)O)cc3C)o2)C1=O was read as MCL1 BIM primary 66.0*, BCLXL inh confirm 0.7 and MCL1 inh confirm 15.4.
Cn1nc(-c2ccccc2)cc1NS(=O)(=O)c1ccc(C#N)cc1 was read as Mcl1-Bid inh 2.9, MCL1 BIM primary 96.9*, RBBP9 inh -7.2, Mcl1 Noxa PPI 8.0, EBV gp42 inh -1.4, BCLXL inh confirm 1.9 and MCL1 inh confirm -0.7.
For COC/C=C/C1=CC2=CC(=O)C(C)(OC(=O)c3cnc4ccccc4n3)C(=O)C2=CO1 (configuration not stated) the results were MCL1 BIM primary 96.2*, BCLXL inh confirm 29.2 and MCL1 inh confirm 55.5*.
Screening NC(=S)N/N=C/c1ncc(C(F)(F)F)cc1Cl returned Mcl1-Bid inh -58.3, MCL1 BIM primary 153.0*, RBBP9 inh -3.7, Mcl1 Noxa PPI -19.8, EBV gp42 inh 10.4, BCLXL inh confirm 95.0* and MCL1 inh confirm 113.3*.
